The nature of experiment [1]: Selectivity ratio of Ki for rat mu opioid receptor to Ki for human delta opioid receptor.
Experiment [2] addresses T1, Delta-type opioid receptor (Homo sapiens, UniProt P41143). The experiment can be described thus: Agonist activity at human delta opioid receptor transfected in HN9.10 cells by [35S]GTPgammaS binding assay. The format is functional, cell-based. An outline of the steps:
(§1)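 Membranes from transfected HN9.10 cells constitutively expressing human DOR or rat MOR. EC50 comes from non-linear regression of at least two independent experiments in duplicate. Emax = [Total bound − Basal]/[Basal − Non-specific] × 100.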
In general terms: Binding of GTPγS marks nucleotide exchange on a G protein.

Experiment [3] deals with Mu-type opioid receptor (Rattus norvegicus) (UniProt P33535). Kind of experiment: (§2) Agonist activity at rat mu opioid receptor transfected in HN9.10 cells by [35S]GTPgammaS binding assay. The format is functional, cell-based. The gist of the method:
as §1

Experiment [4] has as its target Mu-type opioid receptor (Rattus norvegicus, UniProt P33535). The experiment is described as §2. The format is functional, cell-based. An outline of the steps: as §1
Experiment [5] concerns the target Delta-type opioid receptor (Mus musculus) (UniProt P32300). Kind of experiment: Agonist activity at delta opioid receptor in mouse vas deferens assessed as inhibition of electrically-stimulated muscle contraction at 1 uM relative to control.
In experiment [6] the target is Mu-type opioid receptor (Cavia porcellus) (UniProt P97266). Kind of experiment: Agonist activity at mu opioid receptor in guinea pig ileum assessed as inhibition of electrically-stimulated muscle contraction at 1 uM relative to control. The experiment is classed as tissue-based.
Experiment [7] addresses Substance-P receptor (Rattus norvegicus, UniProt P14600). Kind of experiment: Displacement of [3H]-substance P from rat NK1 receptor transfected in CHO cells. The experiment is classed as cell-based.
Experiment [8] can be described thus: Ratio of Ki for rat NK1 receptor to Ki for human NK1 receptor.
The target of experiment [9] is Substance-P receptor (Cavia porcellus) (UniProt P30547). Kind of experiment: Antagonist activity at NK1 receptor in guinea pig ileum assessed as inhibition of substance P-induced muscle contraction in presence of naloxone. The experiment is classed as tissue-based.
Experiment [10] deals with T1, Delta-type opioid receptor. Kind of experiment: Displacement of [3H]-DPDPE from human delta opioid receptor transfected in HN9.10 cells. The format is cell-based. A general note: Loss of bound radioactivity is the signal in a displacement assay; it reports binding, not function.
Experiment [11] has as its target Delta-type opioid receptor (Mus musculus, UniProt P32300). Kind of experiment: Agonist activity at delta opioid receptor in mouse vas deferens assessed as inhibition of electrically-stimulated muscle contraction. The gist of the method:
(§3)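 Electrically stimulated isolated tissue (mouse vas deferens or guinea pig ileum).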

Experiment [12] concerns the target Mu-type opioid receptor (Cavia porcellus, UniProt P97266). The experiment can be described thus: Agonist activity at mu opioid receptor in guinea pig ileum assessed as inhibition of electrically-stimulated muscle contraction. The experiment is classed as tissue-based. The gist of the method:
as §3

Non-standard residues stand in square brackets, D forms with d. Residues, ends and D or L forms follow the SMILES beside them. *: point of attachment. OBzl(3,5-(CF3)2) = FC(F)(F)c1cc(CO*)cc(C(F)(F)F)c1; Phe(4-Cl) = N[C@@H](Cc1ccc(Cl)cc1)C(=O)O; Phe(4-F) = N[C@@H](Cc1ccc(F)cc1)C(=O)O; Nle = CCCC[C@H](N)C(=O)O; βAla = NCCC(=O)O

Sequence of Mu-type opioid receptor (Rattus norvegicus) (P33535 whole entry): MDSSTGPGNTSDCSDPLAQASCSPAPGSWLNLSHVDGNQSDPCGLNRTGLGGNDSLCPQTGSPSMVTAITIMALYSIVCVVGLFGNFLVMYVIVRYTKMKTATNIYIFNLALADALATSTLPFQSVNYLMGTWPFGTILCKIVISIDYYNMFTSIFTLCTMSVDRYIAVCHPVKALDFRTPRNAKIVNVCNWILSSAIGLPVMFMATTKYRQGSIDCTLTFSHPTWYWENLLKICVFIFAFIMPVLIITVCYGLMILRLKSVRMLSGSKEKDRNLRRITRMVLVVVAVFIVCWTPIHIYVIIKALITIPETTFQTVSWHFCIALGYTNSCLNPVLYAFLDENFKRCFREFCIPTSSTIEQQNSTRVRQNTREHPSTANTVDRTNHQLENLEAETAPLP
Sequence of Substance-P receptor (P14600 whole entry): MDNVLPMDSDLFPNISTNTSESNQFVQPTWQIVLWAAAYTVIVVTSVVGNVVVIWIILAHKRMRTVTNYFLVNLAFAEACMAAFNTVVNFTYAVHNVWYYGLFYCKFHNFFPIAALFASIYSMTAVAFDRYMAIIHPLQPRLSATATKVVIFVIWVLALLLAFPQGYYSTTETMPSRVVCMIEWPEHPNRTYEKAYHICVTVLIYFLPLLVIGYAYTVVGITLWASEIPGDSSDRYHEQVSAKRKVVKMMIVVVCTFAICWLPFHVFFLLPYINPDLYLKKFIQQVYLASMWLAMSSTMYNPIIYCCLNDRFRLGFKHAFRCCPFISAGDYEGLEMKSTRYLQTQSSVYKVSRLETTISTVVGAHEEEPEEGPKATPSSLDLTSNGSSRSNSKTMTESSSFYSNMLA
T1 sequence (P41143 whole entry): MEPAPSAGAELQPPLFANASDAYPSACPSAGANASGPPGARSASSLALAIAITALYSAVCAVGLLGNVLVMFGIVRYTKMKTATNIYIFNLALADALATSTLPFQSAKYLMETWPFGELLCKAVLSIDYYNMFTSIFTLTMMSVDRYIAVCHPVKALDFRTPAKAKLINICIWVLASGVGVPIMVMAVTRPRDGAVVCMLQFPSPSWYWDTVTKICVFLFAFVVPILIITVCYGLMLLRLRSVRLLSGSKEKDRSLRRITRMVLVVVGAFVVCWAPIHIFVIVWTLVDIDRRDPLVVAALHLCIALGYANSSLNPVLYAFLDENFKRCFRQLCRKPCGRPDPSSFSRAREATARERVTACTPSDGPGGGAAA
Sequence of Substance-P receptor (Cavia porcellus) (P30547 whole entry): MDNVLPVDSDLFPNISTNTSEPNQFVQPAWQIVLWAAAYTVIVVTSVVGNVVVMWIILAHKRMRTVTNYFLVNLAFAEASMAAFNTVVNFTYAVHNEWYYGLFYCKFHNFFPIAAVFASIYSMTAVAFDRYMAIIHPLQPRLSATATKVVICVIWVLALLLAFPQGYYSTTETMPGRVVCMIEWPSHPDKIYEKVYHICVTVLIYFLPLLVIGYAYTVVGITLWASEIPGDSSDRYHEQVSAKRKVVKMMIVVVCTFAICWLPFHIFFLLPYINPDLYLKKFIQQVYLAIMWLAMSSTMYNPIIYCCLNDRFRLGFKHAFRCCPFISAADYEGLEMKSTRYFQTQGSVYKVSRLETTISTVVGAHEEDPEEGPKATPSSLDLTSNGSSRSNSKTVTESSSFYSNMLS
Sequence of Mu-type opioid receptor (Cavia porcellus, UniProt P97266) (P97266 whole entry): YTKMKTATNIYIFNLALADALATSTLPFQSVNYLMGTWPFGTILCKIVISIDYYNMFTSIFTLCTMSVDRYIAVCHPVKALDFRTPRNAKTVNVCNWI
Sequence of Delta-type opioid receptor (Mus musculus, UniProt P32300) (P32300 whole entry): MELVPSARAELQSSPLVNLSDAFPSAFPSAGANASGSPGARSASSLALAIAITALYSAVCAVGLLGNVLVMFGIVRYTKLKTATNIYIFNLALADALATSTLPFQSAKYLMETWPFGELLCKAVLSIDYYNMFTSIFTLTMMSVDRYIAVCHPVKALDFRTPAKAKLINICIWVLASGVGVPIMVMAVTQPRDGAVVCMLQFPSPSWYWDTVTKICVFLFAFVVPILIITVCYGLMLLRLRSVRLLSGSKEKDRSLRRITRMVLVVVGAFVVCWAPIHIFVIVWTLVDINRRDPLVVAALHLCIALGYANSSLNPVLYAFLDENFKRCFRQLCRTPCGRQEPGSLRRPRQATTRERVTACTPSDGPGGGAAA
Sequence of Mu-type opioid receptor (Rattus norvegicus, UniProt P33535) (P33535 whole entry): as the sequence (P33535 whole entry) above
Sequence of Mu-type opioid receptor (Cavia porcellus) (P97266 whole entry): as the sequence (P97266 whole entry) above
Sequence of Delta-type opioid receptor (Mus musculus) (P32300 whole entry): as the sequence (P32300 whole entry) above

As a reminder, the Emax is the greatest response seen or fitted, relative to the assay's reference. What is called EC50 is the concentration needed to bring the measured effect to its halfway point. The low end stands for greater potency, the high end for weaker potency. As a reminder, the inhibition is the percentage by which the read-out fell short of the control. By Ki is commonly meant a dissociation constant, usually derived from enzyme kinetics or from competition with a known ligand. The low end stands for a stronger hold on the target, the high end for a looser hold on the target. On to `C[C@@H](NC(=O)[C@@H](N)Cc1ccc(O)cc1)C(=O)N[C@@H](Cc1c[nH]c2ccccc12)C(=O)OCc1cc(C(F)(F)F)cc(C(F)(F)F)c1`, for which the Ratio Ki in [1] came out at 1.8; in [8] it was 730. Further, the Emax in [2] stood at 36%; in experiment [3], 26%. The compound further came in with an EC50 in experiment [4] of 170 nM. Besides, the results for the inhibition in experiment [5] and in [6] were 5.5% and 3.3%, respectively. Besides, affinity in experiment [7] was put at a Ki of 2.9 nM. Moreover, the Ke in experiment [9] was determined as 49 nM.
Regarding `CCCC[C@H](NC(=O)[C@H](Cc1ccccc1)NC(=O)CNC(=O)[C@@H](C)NC(=O)[C@@H](N)Cc1ccc(O)cc1)C(=O)N[C@@H](Cc1c[nH]c2ccccc12)C(=O)OCc1cc(C(F)(F)F)cc(C(F)(F)F)c1` (H-Y[dA]GF[Nle]W-{OBzl(3,5-(CF3)2)}), in [9], the Ke is 13 nM.
The same measure, in the same setting: next, `C[C@@H](NC(=O)[C@@H](N)Cc1ccc(O)cc1)C(=O)NCC(=O)N[C@@H](Cc1ccc(F)cc1)C(=O)NCC(=O)N[C@@H](Cc1c[nH]c2ccccc12)C(=O)OCc1cc(C(F)(F)F)cc(C(F)(F)F)c1` (H-Y[dA]G[Phe(4-F)]GW-{OBzl(3,5-(CF3)2)}): 10 nM; `C[C@@H](NC(=O)[C@@H](N)Cc1ccc(O)cc1)C(=O)NCC(=O)N[C@@H](Cc1ccc(Cl)cc1)C(=O)NCC(=O)N[C@@H](Cc1c[nH]c2ccccc12)C(=O)OCc1cc(C(F)(F)F)cc(C(F)(F)F)c1` (H-Y[dA]G[Phe(4-Cl)]GW-{OBzl(3,5-(CF3)2)}): 30 nM.
Consider `C[C@@H](NC(=O)[C@@H](N)Cc1ccc(O)cc1)C(=O)NCC(=O)N[C@@H](Cc1ccccc1)C(=O)N[C@@H](Cc1c[nH]c2ccccc12)C(=O)OCc1cc(C(F)(F)F)cc(C(F)(F)F)c1` (H-Y[dA]GFW-{OBzl(3,5-(CF3)2)}), for which, in [3], the maximal effect (Emax) amounted to 14%. The Ke in [9] came out at 38 nM.
One may read the IC50 as the concentration that gives 50% inhibition. For `C[C@@H](NC(=O)[C@@H](N)Cc1ccc(O)cc1)C(=O)NCC(=O)N[C@@H](Cc1ccc(F)cc1)C(=O)OCc1cc(C(F)(F)F)cc(C(F)(F)F)c1`, the inhibition constant Ki is 56 nM in [10] and 230 nM in experiment [7]. The compound further yielded a 50% effective concentration (EC50) in [2] of 6.7 nM. Also, the maximal effect (Emax) in experiment [2] came to 78%; in experiment [3], 58%. Besides, the half-maximal inhibitory concentration (IC50) is 180 nM in experiment [11] and 210 nM in experiment [12]. Moreover, in experiment [9], the Ke amounted to 52 nM.
Take `C[C@@H](NC(=O)[C@@H](N)Cc1ccc(O)cc1)C(=O)NCC(=O)N[C@@H](Cc1c[nH]c2ccccc12)C(=O)OCc1cc(C(F)(F)F)cc(C(F)(F)F)c1` (H-Y[dA]GW-{OBzl(3,5-(CF3)2)}): the results for the Ki in experiment [10] and in [7] were 310 nM and 15 nM, respectively. Besides, the Ratio Ki amounted to 0.16 in experiment [1] and 500 in experiment [8]. Moreover, the Emax in [2] came out at 33%; in experiment [3] it was 34%. The Ke in [9] amounted to 5 nM. Further, the IC50 in [12] was found to be 840 nM.
Consider `C[C@@H](NC(=O)[C@@H](N)Cc1ccc(O)cc1)C(=O)NCC(=O)N[C@@H](Cc1ccccc1)C(=O)NCCC(=O)N[C@@H](Cc1c[nH]c2ccccc12)C(=O)OCc1cc(C(F)(F)F)cc(C(F)(F)F)c1` (H-Y[dA]GF[βAla]W-{OBzl(3,5-(CF3)2)}), for which the IC50 in [11] stood at 13 nM. Moreover, the Ke in [9] amounted to 250 nM.
In the case of `Cc1cc(O)cc(C)c1C[C@H](N)C(=O)N[C@H](C)C(=O)N[C@@H](Cc1c[nH]c2ccccc12)C(=O)NCc1cc(C(F)(F)F)cc(C(F)(F)F)c1`, the maximal effect (Emax) in experiment [2] is 50%. For the same compound, the Ke in [9] worked out at 22 nM.
As to `Cc1cc(O)cc(C)c1C[C@H](N)C(=O)N[C@H](C)C(=O)N[C@@H](Cc1c[nH]c2ccccc12)C(=O)OCc1cc(C(F)(F)F)cc(C(F)(F)F)c1`, the concentration giving a half-maximal response (EC50) in [2] stood at 12 nM. In experiment [9], the Ke stood at 110 nM.
